Where no end group is shown, it is not given here.

For orientation: IC50 means the point on the concentration scale where inhibition reaches its midpoint. A high value points to weaker potency in that assay.

The test system of data set [1] is WEHI 274.1 murine monocytes. Kind of data set: In vitro cell viability. As to conditions: MTS assay, varying concentrations, 24 and 72 h, n = 6. Background: Tetrazolium dyes change colour on reduction, which living cells bring about.
Another data set in a line: Zeta potential analysis. It counts as physicochemical. As to conditions: 100 μM in water, n = 3. The gist of the method: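 Micelles made by methanol thin-film evaporation, overnight vacuum drying and 30 min hydration at 80 °C, then cooled to room temperature. Zeta potential measured on 100 μM micelles dissolved in water, n = 3.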
The test system of data set [2] is WEHI 274.1 murine monocytes. The data set can be described thus: Chemotaxis assay. As to conditions: 1000 μM, 4 h, transwell 8 μm pores, Pico Green, n = 5, mean ± SEM. It counts as cell-based.
For data set [3], the system named is PC3 prostate cancer cells. Kind of data set: In vitro cytotoxicity. It counts as cell-based. As to conditions: 72 h.
For data set [4], the system named is CCR2 gene expression in 22Rv1 prostate cancer cells. Kind of data set: CCR2 expression by qRT-PCR. It is filed as cell-based. Particulars: 22Rv1 cells, 5 μM (noncytotoxic), vs PBS, n = 3. In short, it runs like this:
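22Rv1 cells kept in RPMI-1640 with 10% FBS and 1% penicillin-streptomycin at 37 °C, 5% CO2, treated with test compound at 5 μM or PBS. cDNA made with an RT2 first-strand kit and amplified with RT2 SYBR Green qPCR master mix. Relative expression vs Actb or GAPDH housekeeping gene by the 2ΔΔCq method. n = 3, mean ± SEM.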
For orientation: In qPCR the cycle at which signal appears reflects the starting amount.

The test system of data set [5] is 22Rv1 prostate cancer cells. It is filed as cell-based. Particulars: 72 h.

For the substance “CYNSLVFRIRNSTQRKYRASISTK-OH [scrambled peptide]”, the “cell viability of monocytes” value in data set [1] is listed as “no decrease in cell viability”. The substance also returned a zeta potential in the data set “Zeta potential analysis” of 7.2 ± 3.4 mV. The “migrated monocytes (DNA quantification)” value in data set [2] is given as 13.9 ± 2.8 ng DNA/mL. Moreover, the IC50 in data set [3] is more than 100 µM; in data set [5], 76.1 ± 15.8 µM. Besides, the “downregulation of CCR2 gene expression” value in data set [4] was “unappreciable CCR2 changes”.
